Measurements as given in ChEMBL document CHEMBL4118024, “Tannins and Tannin-Related Derivatives Enhance the (Pseudo-)Halogenating Activity of Lactoperoxidase” (J Nat Prod, 2017).

Key:
Details in all cases: Bos taurus; call rule not given here
[1] = tested on: O=C(O[C@@H]1Cc2c(O)cc(O)cc2O[C@@H]1c1cc(O)c(O)c(O)c1)c1cc(O)c(O)c(O)c1; assay: (§1) Induction of H2O2-inactivated bovine milk lactoperoxidase pseudo-halogenating activity assessed as increase in hypothiocyanate formation by measuring ratio of Kcat to Km for substrate using thiocyanate as substrate by Lineweaver-Burk plot
Outline: (§2)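 Bovine milk LPO, lyophilized (about 80% purity), 5 nM final, in PBS (10 mM, pH 7.4) at 37 °C with 2 mM SCN−, 50 μM TNB and 80 μM H2O2. Compounds from 5 or 10 mM DMSO stocks, final 0.01–500 μM. −OSCN formation followed at 412 nm as TNB conversion to DTNB in a plate reader. KM, Vmax, kcat and specificity constant from Lineweaver–Burk plots. Mean ± SD, n = 3.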

[2] = tested on: Oc1cc(O)c2c(c1)O[C@H](c1ccc(O)c(O)c1)[C@H](O)C2; assay: as §1; outline: as §2
[3] = tested on: O=C(/C=C/c1ccc(O)c(O)c1)O[C@@H]1C[C@](O)(C(=O)O)C[C@@H](O)[C@H]1O; assay: as §1; outline: as §2
[4] = tested on: O=C(OC[C@H]1O[C@@H](OC(=O)c2cc(O)c(O)c(O)c2)[C@H](O)[C@@H](OC(=O)c2cc(O)c(O)c(O)c2)[C@@H]1O)c1cc(O)c(O)c(O)c1; assay: as §1; outline: as §2
[5] = tested on: Oc1cc(O)c2c(c1)O[C@H](c1ccc(O)c(O)c1)[C@H](O)[C@H]2c1c(O)cc(O)c2c1O[C@H](c1ccc(O)c(O)c1)[C@H](O)C2; assay: as §1; outline: as §2
[6] = tested on: O=C1O[C@@H]2[C@@H](OC(=O)c3cc(O)c(O)c(O)c3-c3c1cc(O)c(O)c3O)[C@H](O)O[C@@H]1COC(=O)c3cc(O)c(O)c(O)c3-c3c(O)c(O)c4oc(=O)c5c(c(O)c(O)c6oc(=O)c3c4c65)-c3c(cc(O)c(O)c3O)C(=O)O[C@@H]21; assay: as §1; outline: as §2
[7] = tested on: Oc1cc(O)c2c(c1)O[C@H](c1ccc(O)c(O)c1)[C@H](O)[C@H]2c1c(O)cc(O)c2c1O[C@H](c1ccc(O)c(O)c1)[C@H](O)[C@H]2c1c(O)cc(O)c2c1O[C@H](c1ccc(O)c(O)c1)[C@H](O)C2; assay: as §1; outline: as §2
O=C(O)c1cc(O)c(O)c(O)c1 [8] = assay: as §1; outline: as §2
[9] = tested on: Oc1cc(O)c2c(c1)O[C@H](c1cc(O)c(O)c(O)c1)[C@H](O)C2; assay: as §1; outline: as §2
[10] = tested on: O=c1oc2c(O)c(O)cc3c(=O)oc4c(O)c(O)cc1c4c23; assay: as §1; outline: as §2
COC(=O)c1cc(O)c(O)c(O)c1 [11] = assay: as §1; outline: as §2
[12] = tested on: Oc1cc(O)c2c(c1)O[C@@]1(c3ccc(O)c(O)c3)Oc3cc(O)c4c(c3[C@@H]2[C@H]1O)O[C@H](c1ccc(O)c(O)c1)[C@H](O)C4; assay: as §1; outline: as §2
[13] = tested on: O=C(O[C@@H]1Cc2c(O)cc(O)cc2O[C@@H]1c1cc(O)c(O)c(O)c1)c1cc(O)c(O)c(O)c1; assay: (§3) Induction of H2O2-inactivated bovine milk lactoperoxidase pseudo-halogenating activity assessed as increase in hypothiocyanate formation by measuring substrate Km using thiocyanate as substrate by Lineweaver-Burk plot; outline: as §2
[14] = tested on: Oc1cc(O)c2c(c1)O[C@H](c1ccc(O)c(O)c1)[C@H](O)C2; assay: as §3; outline: as §2
[15] = tested on: O=C(/C=C/c1ccc(O)c(O)c1)O[C@@H]1C[C@](O)(C(=O)O)C[C@@H](O)[C@H]1O; assay: as §3; outline: as §2
[16] = tested on: O=C(OC[C@H]1O[C@@H](OC(=O)c2cc(O)c(O)c(O)c2)[C@H](O)[C@@H](OC(=O)c2cc(O)c(O)c(O)c2)[C@@H]1O)c1cc(O)c(O)c(O)c1; assay: as §3; outline: as §2
[17] = tested on: Oc1cc(O)c2c(c1)O[C@H](c1ccc(O)c(O)c1)[C@H](O)[C@H]2c1c(O)cc(O)c2c1O[C@H](c1ccc(O)c(O)c1)[C@H](O)C2; assay: as §3; outline: as §2
[18] = tested on: O=C1O[C@@H]2[C@@H](OC(=O)c3cc(O)c(O)c(O)c3-c3c1cc(O)c(O)c3O)[C@H](O)O[C@@H]1COC(=O)c3cc(O)c(O)c(O)c3-c3c(O)c(O)c4oc(=O)c5c(c(O)c(O)c6oc(=O)c3c4c65)-c3c(cc(O)c(O)c3O)C(=O)O[C@@H]21; assay: as §3; outline: as §2
[19] = tested on: O=C(OC[C@H]1O[C@@H](OC(=O)c2cc(O)c(O)c(O)c2)[C@H](OC(=O)c2cc(O)c(O)c(O)c2)[C@@H](OC(=O)c2cc(O)c(O)c(O)c2)[C@@H]1OC(=O)c1cc(O)c(O)c(O)c1)c1cc(O)c(O)c(O)c1; assay: as §3; outline: as §2
[20] = tested on: Oc1cc(O)c2c(c1)O[C@H](c1ccc(O)c(O)c1)[C@H](O)[C@H]2c1c(O)cc(O)c2c1O[C@H](c1ccc(O)c(O)c1)[C@H](O)[C@H]2c1c(O)cc(O)c2c1O[C@H](c1ccc(O)c(O)c1)[C@H](O)C2; assay: as §3; outline: as §2
O=C(O)c1cc(O)c(O)c(O)c1 [21] = assay: as §3; outline: as §2
[22] = tested on: Oc1cc(O)c2c(c1)O[C@H](c1cc(O)c(O)c(O)c1)[C@H](O)C2; assay: as §3; outline: as §2
[23] = tested on: O=c1oc2c(O)c(O)cc3c(=O)oc4c(O)c(O)cc1c4c23; assay: as §3; outline: as §2
COC(=O)c1cc(O)c(O)c(O)c1 [24] = assay: as §3; outline: as §2
[25] = tested on: Oc1cc(O)c2c(c1)O[C@@]1(c3ccc(O)c(O)c3)Oc3cc(O)c4c(c3[C@@H]2[C@H]1O)O[C@H](c1ccc(O)c(O)c1)[C@H](O)C4; assay: as §3; outline: as §2
[26] = tested on: O=C(O[C@@H]1Cc2c(O)cc(O)cc2O[C@@H]1c1cc(O)c(O)c(O)c1)c1cc(O)c(O)c(O)c1; assay: (§4) Induction of H2O2-inactivated bovine milk lactoperoxidase pseudo-halogenating activity assessed as increase in hypothiocyanate formation by measuring substrate Kcat using thiocyanate as substrate by Lineweaver-Burk plot; outline: as §2
[27] = tested on: Oc1cc(O)c2c(c1)O[C@H](c1ccc(O)c(O)c1)[C@H](O)C2; assay: as §4; outline: as §2
[28] = tested on: O=C(/C=C/c1ccc(O)c(O)c1)O[C@@H]1C[C@](O)(C(=O)O)C[C@@H](O)[C@H]1O; assay: as §4; outline: as §2
[29] = tested on: O=C(OC[C@H]1O[C@@H](OC(=O)c2cc(O)c(O)c(O)c2)[C@H](O)[C@@H](OC(=O)c2cc(O)c(O)c(O)c2)[C@@H]1O)c1cc(O)c(O)c(O)c1; assay: as §4; outline: as §2
[30] = tested on: Oc1cc(O)c2c(c1)O[C@H](c1ccc(O)c(O)c1)[C@H](O)[C@H]2c1c(O)cc(O)c2c1O[C@H](c1ccc(O)c(O)c1)[C@H](O)C2; assay: as §4; outline: as §2
[31] = tested on: O=C1O[C@@H]2[C@@H](OC(=O)c3cc(O)c(O)c(O)c3-c3c1cc(O)c(O)c3O)[C@H](O)O[C@@H]1COC(=O)c3cc(O)c(O)c(O)c3-c3c(O)c(O)c4oc(=O)c5c(c(O)c(O)c6oc(=O)c3c4c65)-c3c(cc(O)c(O)c3O)C(=O)O[C@@H]21; assay: as §4; outline: as §2
[32] = tested on: O=C(OC[C@H]1O[C@@H](OC(=O)c2cc(O)c(O)c(O)c2)[C@H](OC(=O)c2cc(O)c(O)c(O)c2)[C@@H](OC(=O)c2cc(O)c(O)c(O)c2)[C@@H]1OC(=O)c1cc(O)c(O)c(O)c1)c1cc(O)c(O)c(O)c1; assay: as §4; outline: as §2
[33] = tested on: Oc1cc(O)c2c(c1)O[C@H](c1ccc(O)c(O)c1)[C@H](O)[C@H]2c1c(O)cc(O)c2c1O[C@H](c1ccc(O)c(O)c1)[C@H](O)[C@H]2c1c(O)cc(O)c2c1O[C@H](c1ccc(O)c(O)c1)[C@H](O)C2; assay: as §4; outline: as §2
O=C(O)c1cc(O)c(O)c(O)c1 [34] = assay: as §4; outline: as §2
[35] = tested on: Oc1cc(O)c2c(c1)O[C@H](c1cc(O)c(O)c(O)c1)[C@H](O)C2; assay: as §4; outline: as §2
[36] = tested on: O=c1oc2c(O)c(O)cc3c(=O)oc4c(O)c(O)cc1c4c23; assay: as §4; outline: as §2
COC(=O)c1cc(O)c(O)c(O)c1 [37] = assay: as §4; outline: as §2
[38] = tested on: Oc1cc(O)c2c(c1)O[C@@]1(c3ccc(O)c(O)c3)Oc3cc(O)c4c(c3[C@@H]2[C@H]1O)O[C@H](c1ccc(O)c(O)c1)[C@H](O)C4; assay: as §4; outline: as §2

Substance: Lactoperoxidase (Bos taurus) (from UniProt P80025)
- kcat/Km [1]: 43.8 µM⁻¹ s⁻¹
- kcat/Km [2]: 68.4 µM⁻¹ s⁻¹
- kcat/Km [3]: 48.1 µM⁻¹ s⁻¹
- kcat/Km [4]: 50.3 µM⁻¹ s⁻¹
- kcat/Km [5]: 12.1 µM⁻¹ s⁻¹
- kcat/Km [6]: 1.1 µM⁻¹ s⁻¹
- kcat/Km [7]: 0.8 µM⁻¹ s⁻¹
- kcat/Km (O=C(O)c1cc(O)c(O)c(O)c1 [8]): 0.2 µM⁻¹ s⁻¹
- kcat/Km [9]: 53.7 µM⁻¹ s⁻¹
- kcat/Km [10]: 98.3 µM⁻¹ s⁻¹
- kcat/Km (COC(=O)c1cc(O)c(O)c(O)c1 [11]): 64.7 µM⁻¹ s⁻¹
- kcat/Km [12]: 4.74 µM⁻¹ s⁻¹
- Km [13]: 0.32 µM
- Km [14]: 0.61 µM
- Km [15]: 1.26 µM
- Km [16]: 1.37 µM
- Km [17]: 0.37 µM
- Km [18]: 10.6 µM
- Km [19]: Not Active
- Km [20]: 8.41 µM
- Km (O=C(O)c1cc(O)c(O)c(O)c1 [21]): 177 µM
- Km [22]: 0.32 to 0.81 µM
- Km [23]: 0.3 µM
- Km (COC(=O)c1cc(O)c(O)c(O)c1 [24]): 1.24 µM
- Km [25]: 12.7 µM
- kcat [26]: 13.9 s⁻¹
- kcat [27]: 41.4 s⁻¹
- kcat [28]: 60.6 s⁻¹
- kcat [29]: 63.7 s⁻¹
- kcat [30]: 4.53 s⁻¹
- kcat [31]: 11.8 s⁻¹
- kcat [32]: Not Active
- kcat [33]: 6.43 s⁻¹
- kcat (O=C(O)c1cc(O)c(O)c(O)c1 [34]): 30.9 s⁻¹
- kcat [35]: 13.9 to 43.6 s⁻¹
- kcat [36]: 29.3 s⁻¹
- kcat (COC(=O)c1cc(O)c(O)c(O)c1 [37]): 80.3 s⁻¹
- kcat [38]: 60 s⁻¹
